mABHD4 FP: inhibitors of mouse ABHD4; Q8VD66; purified mABHD4, FP-Rh probe fluorescence polarization; inhibition, % at 8.92 µM; 0.54% of 370,000 active;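 active = inhibition exceeding the mean over every tested compound plus 3 SD, cut at about 30% in these data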;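 note: 0% = plate median of compound wells and 100% = S159A mutant with DMSO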
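system = mouse ABHD4 enzyme, wild type | medium = HEPES pH 7.0, NaCl, Pluronic buffer | also added = FP-Rh probe | incubation = Enzyme–compound pre-incubation 45 min, then probe 60 min, both 25 °C | technique = fluorescence polarization, excitation 525 nm, emission 598 nm, BODIPY TMR filters | controls = S159A mutant high control, sample median low control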
TCR CD3 inh: blocks the human TCR-CD3 interaction. TAMRA-labeled TCR probe fluorescence, biochemical. inhibition, % at 9.4 µM. 0.37% of 360,000 active. AID 651800; in the data active = inhibition above about 19%;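 note: recombinant mutant TCR 2C K166C tagged with TAMRA read by polarization; 0% = receptor in buffer alone and 100% = receptor with positive control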
PRMT1 FP inh: PRMT1 (human) inhibition, primary screen | Q99873 | recombinant PRMT1, activity-based probe fluorescence polarization | inhibition, % at 2.79 µM | 1.3% of 370,000 active;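 active = inhibition above about 21% made by adding two undisclosed values, limit read from the data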
Target sequence (Q99873 whole entry, looked up): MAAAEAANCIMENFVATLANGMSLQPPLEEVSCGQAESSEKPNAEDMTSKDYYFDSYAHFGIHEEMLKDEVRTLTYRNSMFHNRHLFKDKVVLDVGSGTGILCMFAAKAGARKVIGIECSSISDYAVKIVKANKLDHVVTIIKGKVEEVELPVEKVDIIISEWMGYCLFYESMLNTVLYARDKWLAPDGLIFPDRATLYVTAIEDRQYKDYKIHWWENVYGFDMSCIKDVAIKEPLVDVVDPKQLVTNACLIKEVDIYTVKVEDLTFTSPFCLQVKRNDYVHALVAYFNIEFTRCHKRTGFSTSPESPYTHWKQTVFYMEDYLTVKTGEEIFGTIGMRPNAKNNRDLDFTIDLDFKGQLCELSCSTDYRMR
HTRA1 inhibitor: HTRA1 (human) protease inhibition. Q92743. inhibition, % at 5.96 µM. recombinant HTRA1, FP-rhodamine activity-based probe, fluorescence polarization. 0.5% of 340,000 active; in the data active = inhibition above about 36%;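 note: 0% = enzyme with DMSO and 100% = wells lacking enzyme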
SIAE inh: blocks human sialic acid acetylesterase | Q9HAT2 | SIAE FP-Rh probe binding, fluorescence polarization | inhibition, % at 9.66 µM | 0.69% of 370,000 active;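 active = inhibition above a cutoff: mean of compounds within the control limits plus 3 SD of those, cut at about 17% in these data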;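 note: 0% = plate median of compound wells and 100% = probe without SIAE protein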
PRMT1 confirm: PRMT1 (human) inhibition, FP confirmation; shares compounds with PRMT1 FP inh; recombinant His-PRMT1, activity-based probe fluorescence polarization; inhibition, % at 2.79 µM; 42% of 3,300 active; AID 687036;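 active = mean inhibition across replicates above the hit cutoff derived for the earlier primary screen, cut at about 22% in these data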
Active calls of the source: *; nt = not tested or not shown. Most compounds without a hit are left out; they make up all but 2.6% or so of the library.

SMILES | mABHD4 FP | TCR CD3 inh | PRMT1 FP inh | HTRA1 inhibitor | SIAE inh | PRMT1 confirm
Cc1ccsc1/C=C/C1=Cc2c(sc(NC(=O)CSc3n[nH]c(N)n3)c2C#N)C(C)(C)C1 | -6 | -4 | 41* | -21 | -14 | 4
CCN(CC)C(=O)Oc1ccc2c(c1)O/C(=C\c1ccco1)C2=O | 21 | -6 | 16 | 0 | -4 | nt
COc1ccc(C2NC(=S)NC3=C2CCCC3=C2SCCS2)cc1 (stereo not given) | -12 | -6 | 8 | -57 | -31 | nt
CC(C)(NC(=O)c1ccccc1)c1nc2ccccc2s1 | 5 | 3 | 59* | -5 | 1 | 82*
O=C(CCNc1ccc(F)cc1)c1cccc([N+](=O)[O-])c1 | 6 | 3 | 32* | 2 | 6 | 39*
Cc1cccc(C)c1NC(=O)c1c(O)c2ccccc2[nH]c1=O | -1 | 2 | 2 | 0 | 7 | nt
CCc1nnc(NC(=O)c2cc(-c3ccco3)nc3ccccc23)s1 | 7 | 4 | 26* | 28 | 12 | 12
O=[N+]([O-])c1cccc(SSc2cccc([N+](=O)[O-])c2)c1 | 2 | -5 | 83* | 2 | 3 | 95*
COc1ccc(OC)c(-n2c(=S)[nH]c3c(sc(=S)n3-c3ccccc3C)c2=O)c1 | 8 | 5 | 48* | 3 | 3 | 3
CN1CCN(C(=S)c2ccc(Br)cc2)CC1 | 2 | 0 | 41* | -1 | -6 | 44*
CCCCC(=O)OCC(=O)C1(O)Cc2c(O)c3c(c(O)c2C(OC2CC(NC(=O)C(F)(F)F)C(O)C(C)O2)C1)C(=O)c1c(OC)cccc1C3=O (stereo not given) | -2 | -7 | 25* | 27 | 12 | 15
Cc1nnc(N=c2ssnc2Cl)o1 | 1 | 4 | 49* | -3 | 10 | 70*
COc1ccc2cc1Oc1ccc(cc1)C[C@H]1c3cc(c(OC)cc3CCN1C)Oc1c(OC)c(OC)cc3c1[C@H](C2)N(C)CC3 | -1 | -6 | -2 | 0 | 4 | nt
O=[N+]([O-])c1ccc(N/N=C/c2cccnc2)cc1 | 6 | 2 | 3 | 1 | -7 | nt
COc1ccc(Cn2cc(CN3[C@H](Cc4ccccc4)COc4cc(Br)ccc4S3(=O)=O)nn2)cc1 | 5 | nt | 0 | nt | 5 | nt
CC(C)c1ccccc1NC(=O)CCc1nc2ccccc2s1 | 0 | 9 | 32* | 0 | 4 | 16
CCNc1nc(NCC)n2c(SCC(=O)Nc3ccc(Br)cc3F)nnc2n1 | 1 | -8 | 37* | -6 | -5 | 15
O=C1CC(N2CCCN(Cc3ccccc3)CC2)=NC(=O)N1c1ccc(Br)cc1 | -4 | nt | 0 | nt | 6 | nt
CC[C@]12CCCN3CCc4c(n(c5ccccc45)[C@](O)(C(=O)OC)C1)[C@@H]32 | -4 | 8 | -1 | -2 | 0 | nt
Cc1ccc(S(=O)(=O)N2c3ccccc3C[C@H]2CCC(=O)c2ccccc2)cc1 | -5 | nt | 5 | nt | -6 | nt
Cc1ccc2sc(C)[n+](CCC(C)S(=O)(=O)[O-])c2c1 (stereo not given) | -4 | -3 | 57* | -2 | -3 | 31*
O=C(NCCN1C(=O)C2C3C=CC(C3)C2C1=O)c1cc(F)cc(F)c1 (stereo not given) | 0 | nt | 0 | nt | -1 | nt
Cc1ccc(S(=O)(=O)Cc2ccc(C(=O)N3CCN(c4cccc(C)c4C)CC3)o2)cc1 | -8 | -5 | 7 | -17 | 1 | nt
Oc1c(C=Nc2ccc(Cl)cn2)sc2ccccc12 | -1 | -4 | 41* | 2 | -7 | 4
N#Cc1ccccc1NC(=O)CSC1=Nc2ccccc2C2CC=NN12 (stereo not given) | 2 | 4 | 25* | -5 | 0 | 56*
SMILES | mABHD4 FP | TCR CD3 inh | PRMT1 FP inh | HTRA1 inhibitor | SIAE inh | PRMT1 confirm
c1cc2c(cc1-c1csc(NNC3=NCCCCC3)n1)OCCO2 | 15 | -8 | 75* | nt | 9 | 24*
CN(C(=O)[C@@H](C1CC1)[C@@H](O)c1ccc(Cl)cc1)c1ccccc1 | 3 | nt | 0 | nt | 6 | nt
O=C(CCCc1nc2ccccc2s1)Nc1ccccc1 | 2 | -1 | 0 | -9 | -3 | nt
COc1ccc2c(c1)sc(N)[n+]2Cc1cc(C)cc2cccnc12 | 2 | -1 | 2 | -1 | -8 | nt
CCC1=NN(C(=O)c2ccccc2Br)C(O)(c2ccc(Br)cc2)C1 (stereo not given) | 0 | 7 | -5 | 1 | 3 | nt
Cn1c(N)c(C(=O)CSc2nc3ccccc3[nH]2)c(=O)n(C)c1=O | 6 | 3 | 28* | -5 | -1 | 1
CCC(=O)NC(c1ccco1)c1cc(Cl)c2cccnc2c1OC (stereo not given) | 11 | -4 | 1 | -3 | 0 | nt
CCc1ccc(NC(=O)c2nc(S(=O)(=O)Cc3ccccc3)ncc2Cl)cc1 | -17 | -5 | 31* | -9 | -9 | 26*
Cc1ccc(N2C(=O)C3C4C=CC(CNC(=S)N5CCN(c6ccccn6)CC5)(O4)C3C2=O)cc1 (stereo not given) | -4 | -1 | 57* | 3 | 3 | 48*
O=C(CNC(=O)c1ccccc1)Sc1ccccc1 | 6 | -1 | 49* | 5 | 1 | 76*
CCN(CC)C(=O)CC[C@H]1CC[C@]2(CCCN(C3CCCCC3)C2)O1 | 0 | nt | 0 | nt | 1 | nt
S=c1[nH]c(-c2ccccc2)cs1 | 5 | -5 | 30* | -11 | 0 | 6
O=C(/C=C/c1ccco1)NC(=S)Nc1ccc(Cl)cn1 | 12 | 1 | 29* | 7 | 14 | -3
Cc1cc(NC(=O)/C=C\C(=O)O)c([N+](=O)[O-])cc1C | -9 | -2 | 47* | 6 | -5 | 3
O=C1N(Cc2ccccc2)c2ccccc2C12CCCc1sc(CCc3ccccc3)nc12 (stereo not given) | 4 | nt | -3 | nt | 2 | nt
CCCOC(=O)c1ccc(NC(=O)CSC2=Nc3ccccc3C3CC=NN23)cc1 (stereo not given) | -9 | -1 | 35* | -11 | -7 | 14
C#CC[N+](C)(C)CCCCCCCC | -7 | -11 | 4 | 5 | -4 | nt
COc1ccccc1C1C(C(C)=O)=C(C)N=c2s/c(=C\c3cc(OC)c(OC)c(OC)c3)c(=O)n21 (stereo not given) | 3 | -3 | 1 | 2 | 1 | nt
COc1ccc(N2CCN(C(=O)c3ccccc3F)CC2)c([N+](=O)[O-])c1 | -2 | 3 | -4 | 7 | -2 | nt
CCOC(=O)[C@@]12CN(C(=O)OC(C)(C)C)CC=C1N(Cc1ccc(OC)cc1)C(=O)[C@H]2CC(=O)NCc1cccs1 | 6 | nt | 2 | nt | -2 | nt
COc1ccc(-c2cc(-c3nnc(SCc4cccc5ccccc45)n3N)[nH]n2)cc1 | -13 | nt | 8 | nt | -3 | nt
O=C(CSCc1c(F)cccc1Cl)NCCSCc1ccco1 | 4 | 6 | 4 | -3 | 1 | nt
CCOc1ccccc1N1CSC2=C(C#N)C(c3c(OC)ccc4ccccc34)CC(=O)N2C1 (stereo not given) | 26 | -5 | 49* | -1 | 3 | 70*
Cc1ccc(NC(=O)[C@@H]2CCCN2S(=O)(=O)c2cccc3cccnc23)c(C)c1 | 0 | nt | 0 | nt | -4 | nt
CC(=O)Nc1ccc(S(=O)(=O)NCc2ccc3[nH]c(C)cc3c2)cc1 | -19 | 1 | 2 | 8 | 2 | nt
COc1ccccc1CNS(=O)(=O)c1cc(CN2C(=O)c3cccnc3C2=O)ccc1OC | 8 | 3 | 1 | 3 | 0 | nt
